Laboratory results: ChEMBL document CHEMBL5338819, “Tuning the Metabolic Stability of Visual Cycle Modulators through Modification of an RPE65 Recognition Motif” (J Med Chem, 2023)
Calls of active or inactive are those of the source. The calls are words filed in the database; no cut-off is given here.

Legend:
[1] = target: T1, Retinoid isomerohydrolase (Mus musculus) (UniProt Q91ZQ5); assay: In vivo inhibition of RPE65 in BALB/cJ mouse eye by measuring 11-cis-retinal level per eye at 10 mg/kg,ip administrated and measured after 24 hrs of dark adaptation by HPLC analysis; type: functional, organism-based
T1 sequence (whole entry): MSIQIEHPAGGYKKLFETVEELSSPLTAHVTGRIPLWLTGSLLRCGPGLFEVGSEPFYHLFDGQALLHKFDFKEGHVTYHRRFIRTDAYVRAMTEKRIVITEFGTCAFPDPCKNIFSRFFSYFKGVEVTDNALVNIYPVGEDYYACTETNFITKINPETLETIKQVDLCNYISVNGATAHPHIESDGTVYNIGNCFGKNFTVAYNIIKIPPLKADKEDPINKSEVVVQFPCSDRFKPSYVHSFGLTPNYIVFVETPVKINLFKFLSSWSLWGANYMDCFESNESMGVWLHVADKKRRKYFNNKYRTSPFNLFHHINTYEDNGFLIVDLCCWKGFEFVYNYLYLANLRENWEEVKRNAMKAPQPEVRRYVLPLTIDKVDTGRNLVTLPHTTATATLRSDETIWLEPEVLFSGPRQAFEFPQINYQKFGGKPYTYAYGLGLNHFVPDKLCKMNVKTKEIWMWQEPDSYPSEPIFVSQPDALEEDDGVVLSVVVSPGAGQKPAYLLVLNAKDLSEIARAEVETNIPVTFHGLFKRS

[2] = target: T1, Retinoid isomerohydrolase (Mus musculus); assay: In vivo inhibition of RPE65 in BALB/cJ mouse eye by measuring retinyl ester level per eye at 10 mg/kg,ip administrated by HPLC analysis; type: functional, organism-based
[3] = target: T1, Retinoid isomerohydrolase (Mus musculus); assay: In vivo inhibition of RPE65 in BALB/cJ mouse eye by measuring 11-cis-retinal level per eye at 10 mg/kg,ip administrated by HPLC analysis; type: functional, organism-based
[4] = target: Retinoid isomerohydrolase (Bos taurus, UniProt Q28175); assay: Inhibition of RPE65 in bovine microsomes assessed as reduction on 11-cis-retinol production incubated for 1 hr by HPLC analysis; design: species or system Microsome
Chain of Retinoid isomerohydrolase (Q28175 whole entry): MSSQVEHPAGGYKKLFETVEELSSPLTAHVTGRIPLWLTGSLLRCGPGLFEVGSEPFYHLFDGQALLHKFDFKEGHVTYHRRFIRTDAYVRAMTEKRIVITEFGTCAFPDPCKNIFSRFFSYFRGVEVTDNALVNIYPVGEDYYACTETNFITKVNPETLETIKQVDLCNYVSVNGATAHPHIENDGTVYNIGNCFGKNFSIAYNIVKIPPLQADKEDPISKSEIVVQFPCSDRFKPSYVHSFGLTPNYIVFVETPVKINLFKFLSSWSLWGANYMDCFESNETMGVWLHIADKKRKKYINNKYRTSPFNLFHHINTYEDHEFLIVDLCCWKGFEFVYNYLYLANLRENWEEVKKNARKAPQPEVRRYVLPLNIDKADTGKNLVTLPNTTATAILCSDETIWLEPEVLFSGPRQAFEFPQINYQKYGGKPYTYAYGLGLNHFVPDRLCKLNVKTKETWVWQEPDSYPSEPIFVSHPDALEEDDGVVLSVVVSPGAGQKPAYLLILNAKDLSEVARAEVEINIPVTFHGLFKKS

[5] = target: T1, Retinoid isomerohydrolase (Mus musculus); assay: In vivo inhibition of RPE65 in BALB/cJ mouse eye by measuring retinyl ester level per eye at 10 mg/kg,ip administrated and measured after 24 hrs of dark adaptation by HPLC analysis; type: functional, organism-based
[6] = target: T1, Retinoid isomerohydrolase (Mus musculus); assay: In vivo inhibition of RPE65 in BALB/cJ mouse eye by measuring retinyl ester level per eye at 10 mg/kg,ip administrated and measured after 4 hrs of dark adaptation by HPLC analysis; type: functional, organism-based
[7] = target: T1, Retinoid isomerohydrolase (Mus musculus); assay: In vivo inhibition of RPE65 in BALB/cJ mouse eye by measuring 11-cis-retinal level per eye at 10 mg/kg,ip administrated and measured after 4 hrs of dark adaptation by HPLC analysis; type: functional, organism-based
[8] = Drug concentration in C57BL/6J mouse serum assessed as emixustat concentration at 10 mg/kg,ip administrated and measured after 4 hr by HPLC-MS analysis; type: ADME, organism-based; details: in vivo, read-out: Ct
[9] = Metabolic stability in mouse liver microsomes assessed as CYP450-mediated metabolism by measuring initial velocity at 200 uM measured upto 60 mins in presence of NADPH by HPLC analysis; type: ADME, Microsome; details: 1 h
[10] = Intrinsic clearance in mouse liver microsomes measured upto 60 mins in presence of NADPH by HPLC analysis; type: ADME, Microsome; details: 1 h
[11] = Drug metabolism in mouse aorta assessed as VAP-1 mediated oxidative deaminated product formation by measuring ACU-5201 metabolite concentration by HPLC analysis; type: ADME, tissue-based
[12] = Drug metabolism in mouse aorta assessed as VAP-1 mediated oxidative deaminated product formation by measuring ACU-5201 metabolite concentration and measured after 4 hr by HPLC analysis; type: ADME, tissue-based
[13] = Drug concentration in C57BL/6J mouse eye assessed per eye at 10 mg/kg,ip administrated and measured after 4 hr by HPLC-MS analysis; type: ADME, organism-based; details: in vivo
[14] = Drug concentration in mouse aorta by HPLC analysis; type: ADME, tissue-based; details: in vitro, read-out: Drug uptake
[15] = Metabolic stability in mouse liver microsomes assessed as CYP450-mediated metabolism by measuring initial velocity at 25 uM measured upto 60 mins in presence of NADPH by HPLC analysis; type: ADME, Microsome; details: 1 h
[16] = Drug concentration in mouse aorta measured after 4 hr by HPLC analysis; type: ADME, tissue-based; details: read-out: Drug uptake
[17] = Metabolic stability in mouse liver microsomes assessed as CYP450-mediated metabolism by measuring Vmax measured upto 60 mins in presence of NADPH by Michaelis-Menten based HPLC analysis; type: ADME, Microsome; details: 1 h
[18] = Drug concentration in C57BL/6J mouse serum at 10 mg/kg,ip administrated and measured after 1 hr by HPLC-MS analysis; type: ADME, organism-based; details: read-out: Ct
[19] = Drug metabolism in mouse aorta assessed as VAP-1 mediated oxidative deaminated product formation by measuring ACU-5201 metabolite concentration and measured after 1 hr by HPLC analysis; type: ADME, tissue-based
[20] = Metabolic stability in mouse liver microsomes assessed as CYP450-mediated metabolism by measuring Km measured upto 60 mins in presence of NADPH by Michaelis-Menten based HPLC analysis; type: ADME, Microsome; details: 1 h
[21] = Drug concentration in C57BL/6J mouse eye assessed as emixustat concentration per eye at 10 mg/kg,ip administrated and measured after 24 hr by HPLC-MS analysis; type: ADME, organism-based; details: in vivo
[22] = Metabolic stability in mouse liver microsomes assessed as CYP450-mediated metabolism by measuring initial velocity at 15 uM measured upto 60 mins in presence of NADPH by HPLC analysis; type: ADME, Microsome; details: 1 h
[23] = Metabolic stability in mouse liver microsomes assessed as CYP450-mediated metabolism by measuring initial velocity at 100 uM measured upto 60 mins in presence of NADPH by HPLC analysis; type: ADME, Microsome; details: 1 h
[24] = Drug concentration in C57BL/6J mouse eye assessed per eye at 10 mg/kg,ip administrated and measured after 24 hr by HPLC-MS analysis; type: ADME, organism-based; details: in vivo
[25] = Drug concentration in mouse aorta measured after 1 hr by HPLC analysis; type: ADME, tissue-based; details: read-out: Drug uptake
[26] = Drug concentration in C57BL/6J mouse serum assessed as emixustat concentration at 10 mg/kg,ip administrated and measured after 1 hr by HPLC-MS analysis; type: ADME, organism-based; details: in vivo, read-out: Ct
[27] = Metabolic stability in mouse liver microsomes assessed as CYP450-mediated metabolism by measuring initial velocity at 50 uM measured upto 60 mins in presence of NADPH by HPLC analysis; type: ADME, Microsome; details: 1 h
[28] = target: Retinoid isomerohydrolase (Bos taurus) (UniProt Q28175); assay: Inhibition of RPE65 in bovine microsomes assessed as reduction on 11-cis-retinol production at 0.5 to 50 uM incubated for 1 hr by HPLC analysis; details: Microsome, dose 0.5-50 µM
Chain of Retinoid isomerohydrolase (Bos taurus) (Q28175 2-533 limits assumed): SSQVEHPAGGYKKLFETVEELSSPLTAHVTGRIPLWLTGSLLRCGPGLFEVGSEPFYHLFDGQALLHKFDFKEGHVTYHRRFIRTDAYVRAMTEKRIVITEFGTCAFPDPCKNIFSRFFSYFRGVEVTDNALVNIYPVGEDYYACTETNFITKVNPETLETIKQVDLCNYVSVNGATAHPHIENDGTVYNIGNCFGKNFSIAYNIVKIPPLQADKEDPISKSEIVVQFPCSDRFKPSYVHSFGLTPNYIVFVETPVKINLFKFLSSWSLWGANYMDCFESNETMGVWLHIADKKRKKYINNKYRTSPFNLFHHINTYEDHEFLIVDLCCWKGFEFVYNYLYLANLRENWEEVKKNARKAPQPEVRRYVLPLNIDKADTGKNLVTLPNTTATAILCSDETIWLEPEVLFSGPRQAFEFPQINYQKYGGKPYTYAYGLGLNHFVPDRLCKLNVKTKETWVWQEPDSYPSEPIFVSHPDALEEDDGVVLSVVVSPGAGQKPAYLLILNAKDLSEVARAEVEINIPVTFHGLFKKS

[29] = target: Retinoid isomerohydrolase (Bos taurus) (UniProt Q28175); assay: Inhibition of RPE65 in bovine microsomes assessed as fold decrease in 11-cis-retinol production at 0.02 to 10 uM incubated for 1 hr by HPLC analysis; details: Microsome, dose 0.02-10 µM
Outline: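 Bovine RPE microsomes in 10 mM BTP pH 7.4 with 1% BSA, 5 mM pyrophosphate and 16.4 µM apo-CRALBP (His-tagged, E. coli-expressed, Ni-purified). Amine in DMF, 0–10 µM final, was preincubated 2 min. All-trans-retinol was added, then 1 h at 37 °C in the dark. Reaction was quenched with methanol and extracted with hexane. 11-cis-retinol was quantified by normal-phase HPLC.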

CC(CN)Cc1cccc(OCC2CCCCC2)c1 (configuration not stated)
Activity [1]: 254 pmol
Activity [2]: 256 pmol
Activity [3]: 17.4 pmol
IC50 ([4]; read-out: IC50): 390 nM
Activity [5]: 85.6 pmol
Activity [6]: 112 pmol
Activity [7]: 323 pmol

CNCCC(O)c1cccc(OCC2CCCCC2)c1 (configuration not stated)
Activity [1]: 202 pmol
Activity [2]: 297 pmol
concentration [8]: 0.0795 µM
Activity [3]: 13.8 pmol
V0 [9]: 97.45 pmol/min
IC50 ([4]; read-out: IC50): 290 nM
CLH [10]: 30700 µL/min/mg
Drug metabolism [11]: 0 µM
Drug metabolism [12]: 3.76 µM
Ct [13]: 7.609 pmol
concentration [14]: 100 µM
V0 [15]: 54.17 pmol/min
concentration at 4 h [16]: 89.1 µM
Vmax [17]: 119.5 pmol/min
concentration at 1 h [18]: 0.75 µM
Drug metabolism [19]: 0.48 µM
Km [20]: 0.039 µM
Activity [5]: 215 pmol
Ct [21]: 1.329 pmol
Activity [6]: 396 pmol
V0 [22]: 23.38 pmol/min
V0 [23]: 89.82 pmol/min
Ct [24]: 0 pmol
concentration at 1 h [25]: 101 µM
concentration [26]: 0.0523 µM
Activity [7]: 22.5 pmol
V0 [27]: 64.21 pmol/min

NC(CO)Cc1cccc(OCC2CCCCC2)c1 (configuration not stated)
IC50 [4]: Not Active
inhibition [28]: inactive

CC(CCN)c1cccc(OCC2CCCCC2)c1 (configuration not stated)
Activity [1]: 370 pmol
Activity [2]: 292 pmol
Activity [3]: 25.6 pmol
fold change (FC) [29]: 4
Activity [5]: 124 pmol
Activity [6]: 436 pmol
Activity [7]: 94.4 pmol

NCCc1cccc(OCC2CCCCC2)c1
Activity [1]: 406 pmol
Activity [2]: 254 pmol
Activity [3]: 16 pmol
Activity [5]: 65 pmol
Activity [6]: 89.5 pmol
Activity [7]: 393 pmol

NC(CO)Cc1ccc(OCC2CCCCC2)cc1 (configuration not stated)
IC50 [4]: Not Active
inhibition [28]: inactive

CC(CN)Cc1ccc(F)c(OCC2CCCCC2)c1 (configuration not stated)
Activity [1]: 398 pmol
Activity [2]: 260 pmol
Activity [3]: 23.5 pmol
IC50 [4]: Not Active
Activity [5]: 123 pmol
Activity [6]: 101 pmol
Activity [7]: 413 pmol

NC(CCO)c1cccc(OCC2CCCCC2)c1 (configuration not stated)
IC50 [4]: Not Active
inhibition [28]: inactive

NCCCc1cccc(OCC2CCCCC2)c1
fold change (FC) [29]: 8

NCCC(O)c1ccc(OCC2CCCCC2)cc1 (configuration not stated)
IC50 ([4]; read-out: IC50): 8080 nM
